ChEMBL document CHEMBL3853270, “Influence of Birch Bark Triterpenes on Keratinocytes and Fibroblasts from Diabetic and Nondiabetic Donors” (2016)
Active and inactive are the calls of the source. The calls are words filed in the database; no cut-off is given here.

Experiments:
Keratinocyte [1] = test: Effect on MMP1 mRNA expression levels in non-diabetic young human primary keratinocytes at 9.81 uM after 6 hrs by qPCR analysis; format: functional
In short: (§1)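 Primary keratinocytes from nondiabetic young and adult and diabetic adult donors; 400 000 cells per sample, 6 h exposure at 1.96 or 9.81 μM. RNA extracted and read on a high-throughput qPCR chip. Results are fold change versus 0.1% DMSO solvent control from 5−7 independent experiments over two donors per group, SD, one-way ANOVA with Bonferroni post-test.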

Fibroblast [2] = test: Effect on antiinflammatory related gene expression in non-diabetic young human primary fibroblasts assessed as SOCS3 mRNA levels at 9.81 uM after 6 hrs by qPCR analysis; format: functional
[3] = Effect on wound healing activity in non-diabetic adult human primary fibroblasts assessed as upregulation of soluble ICAM1 protein levels at 1.96 uM after 24 hrs by bead-based suspension array analysis; format: functional; conditions: Fibroblast
Keratinocyte [4] = test: Effect on MMP1 mRNA expression levels in diabetic adult human primary keratinocytes at 9.81 uM after 6 hrs by qPCR analysis; format: functional; in short: as §1
Keratinocyte [5] = test: Effect on pro-inflammatory related gene expression in non-diabetic adult human primary keratinocytes assessed as IL1B mRNA levels at 1.96 uM after 6 hrs by qPCR analysis; format: functional
Keratinocyte [6] = test: Effect on pro-inflammatory related gene expression in non-diabetic adult human primary keratinocytes assessed as TNF mRNA levels at 9.81 uM after 6 hrs by qPCR analysis; format: functional
Fibroblast [7] = test: Effect on transcription factor related gene expression in diabetic adult human primary fibroblasts assessed as JUN mRNA levels at 9.81 uM after 6 hrs by qPCR analysis; format: functional
Fibroblast [8] = test: Effect on transcription factor related gene expression in diabetic adult human primary fibroblasts assessed as JUN mRNA levels at 1.96 uM after 6 hrs by qPCR analysis; format: functional
Keratinocyte [9] = test: Effect on chemokines related gene expression in non-diabetic young human primary keratinocytes assessed as IL8 mRNA levels at 1.96 uM after 6 hrs by qPCR analysis; format: functional
In short: (§2)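 Primary human keratinocytes (nondiabetic young or adult, diabetic adult donors) were exposed to compound for 6 h, with 0.1% DMSO as solvent control. Total RNA came from 400 000 cells per sample and was assayed on a Fluidigm Biomark high-throughput qPCR chip. Results are fold change vs solvent control, from 2−4 independent experiments on two donors per group, with SD. Groups were compared by one-way ANOVA with Bonferroni post-test.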

Keratinocyte [10] = test: Effect on pro-inflammatory related gene expression in diabetic adult human primary keratinocytes assessed as IL1R1 mRNA levels at 9.81 uM after 6 hrs by qPCR analysis; format: functional
[11] = Effect on wound healing activity in diabetic adult human primary keratinocytes assessed as upregulation of TNFalpha protein levels at 1.96 uM after 24 hrs by bead-based suspension array analysis; format: functional; conditions: Keratinocyte
Keratinocyte [12] = test: Effect on growth factor related gene expression in non-diabetic adult human primary keratinocytes assessed as PDGFB mRNA levels at 1.96 uM after 6 hrs by qPCR analysis; format: functional; in short: as §2
Keratinocyte [13] = test: Effect on MMP1 mRNA expression levels in non-diabetic adult human primary keratinocytes at 9.81 uM after 6 hrs by qPCR analysis; format: functional; in short: as §1
Fibroblast [14] = test: Effect on antiinflammatory related gene expression in diabetic adult human primary fibroblasts assessed as SOCS3 mRNA levels at 1.96 uM after 6 hrs by qPCR analysis; format: functional
In short: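 Primary dermal fibroblasts from one nondiabetic young, one nondiabetic adult and one diabetic adult donor; 320 000 cells per sample, 6 h at 1.96 or 9.81 μM. RNA measured on a high-throughput qPCR chip. Fold change versus 0.1% DMSO control, four independent experiments, SD, one-way ANOVA with Bonferroni post-test.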

Fibroblast [15] = test: Effect on chemokines related gene expression in non-diabetic young human primary fibroblasts assessed as IL8 mRNA levels at 1.96 uM after 6 hrs by qPCR analysis; format: functional
In short: (§3)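 Primary human dermal fibroblasts (young or adult nondiabetic, adult diabetic donor) were treated for 6 h against a 0.1% DMSO solvent control. RNA from 320 000 cells per sample was measured by Fluidigm Biomark high-throughput qPCR. Values are fold change relative to solvent control, from four independent experiments, with SD. One-way ANOVA with Bonferroni post-test was applied.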

Fibroblast [16] = test: Effect on antioxidant related gene expression in non-diabetic young human primary fibroblasts assessed as NFE2L2 mRNA levels at 1.96 uM after 6 hrs by qPCR analysis; format: functional
Fibroblast [17] = test: Effect on chemokines related gene expression in diabetic adult human primary fibroblasts assessed as IL8 mRNA levels at 9.81 uM after 6 hrs by qPCR analysis; format: functional
[18] = target: Cell division control protein 42 homolog (Homo sapiens) (UniProt P60953); test: Activation of Cdc42 in human diabetic primary keratinocytes at 10 nM after 20 mins by immunoblot method
In short: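 Keratinocytes from a diabetic adult donor; incubation 3 h for RhoA, 20 min for Cdc42 and Rac1. Lysates made in glycerol/Tris pH 7.4/NaCl/NP-40/MgCl2/PMSF buffer, spun at 4 °C. Active GTP-bound form pulled down on glutathione-sepharose with GST-Rhotekin (RhoA) or GST-PAK (Cdc42, Rac1) for 1 h at 4 °C. Total and pulled-down protein read by immunoblot with ECL; n = 3.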

Fibroblast [19] = test: Effect on pro-inflammatory related gene expression in non-diabetic adult human primary fibroblasts assessed as IL1R1 mRNA levels at 1.96 uM after 6 hrs by qPCR analysis; format: functional
Fibroblast [20] = test: Effect on chemokines related gene expression in diabetic adult human primary fibroblasts assessed as WDR26 mRNA levels at 9.81 uM after 6 hrs by qPCR analysis; format: functional
Fibroblast [21] = test: Effect on pro-inflammatory related gene expression in non-diabetic adult human primary fibroblasts assessed as IL1B mRNA levels at 9.81 uM after 6 hrs by qPCR analysis; format: functional
Fibroblast [22] = test: Effect on antioxidant related gene expression in non-diabetic young human primary fibroblasts assessed as SOD2 mRNA levels at 9.81 uM after 6 hrs by qPCR analysis; format: functional
[23] = Effect on wound healing activity in diabetic adult human primary keratinocytes assessed as upregulation of IL8 protein levels at 1.96 uM after 24 hrs by bead-based suspension array analysis; format: functional; conditions: Keratinocyte
Keratinocyte [24] = test: Effect on chemokines related gene expression in diabetic adult human primary keratinocytes assessed as IL8 mRNA levels at 9.81 uM after 6 hrs by qPCR analysis; format: functional
Keratinocyte [25] = test: Effect on cellular connection related gene expression in non-diabetic adult human primary keratinocytes assessed as GJB2 mRNA levels at 9.81 uM after 6 hrs by qPCR analysis; format: functional
Keratinocyte [26] = test: Effect on transcription factor related gene expression in diabetic adult human primary keratinocytes assessed as JUN mRNA levels at 9.81 uM after 6 hrs by qPCR analysis; format: functional
Fibroblast [27] = test: Effect on growth factor related gene expression in diabetic adult human primary fibroblasts assessed as GDF15 mRNA levels at 1.96 uM after 6 hrs by qPCR analysis; format: functional; in short: as §3
Keratinocyte [28] = test: Effect on AQP3 mRNA expression levels in diabetic adult human primary keratinocytes at 9.81 uM after 6 hrs by qPCR analysis; format: functional; in short: as §1
Fibroblast [29] = test: Effect on chemokines related gene expression in non-diabetic young human primary fibroblasts assessed as WDR26 mRNA levels at 1.96 uM after 6 hrs by qPCR analysis; format: functional; in short: as §3

Sequence of Cell division control protein 42 homolog (Homo sapiens) (P60953 whole entry, looked up): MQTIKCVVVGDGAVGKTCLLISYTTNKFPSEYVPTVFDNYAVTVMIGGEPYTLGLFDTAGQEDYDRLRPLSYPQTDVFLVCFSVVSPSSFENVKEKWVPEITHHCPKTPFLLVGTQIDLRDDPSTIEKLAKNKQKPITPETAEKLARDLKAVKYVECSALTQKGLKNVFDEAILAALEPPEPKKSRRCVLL

C=C(C)[C@@H]1CC[C@]2(CO)CC[C@]3(C)[C@H](CC[C@@H]4[C@@]5(C)CC[C@H](O)C(C)(C)[C@@H]5CC[C@]43C)[C@@H]12 [BETULIN]
fold change (FC) (Keratinocyte [1]): 1 | fold change (FC) (Fibroblast [2]): 3.2 | Activity [3]: Active | fold change (FC) (Keratinocyte [4]): 1.8 | fold change (FC) (Keratinocyte [5]): 0.8 | fold change (FC) (Keratinocyte [6]): 6.1 | fold change (FC) (Fibroblast [7]): 1.2 | fold change (FC) (Fibroblast [8]): 1.3 | fold change (FC) (Keratinocyte [9]): 9.7 | fold change (FC) (Keratinocyte [10]): 0.9 | Activity [11]: Active | fold change (FC) (Keratinocyte [12]): 0.8 | fold change (FC) (Keratinocyte [13]): 1 | fold change (FC) (Fibroblast [14]): 2 | fold change (FC) (Fibroblast [15]): 23.5 | fold change (FC) (Fibroblast [16]): 1.2 | fold change (FC) (Fibroblast [17]): 3.7 | Activity [18]: Active | fold change (FC) (Fibroblast [19]): 4.8 | fold change (FC) (Fibroblast [20]): 1.2 | fold change (FC) (Fibroblast [21]): 214 | fold change (FC) (Fibroblast [22]): 2.2 | Activity [23]: Active | fold change (FC) (Keratinocyte [24]): 56 | fold change (FC) (Keratinocyte [25]): 0.8 | fold change (FC) (Keratinocyte [26]): 1.7 | fold change (FC) (Fibroblast [27]): 2.4 | fold change (FC) (Keratinocyte [28]): 0.8 | fold change (FC) (Fibroblast [29]): 1.1
